# Tests used:
# [1] = target: T1, DNA topoisomerase 1 (Homo sapiens) (UniProt P11387); experiment: Inhibition of human recombinant DNA topoisomerse 1 using pBR322 as substrate assessed as inhibition of conversion of supercoiled pBR322 to relaxed form at 100 uM after 30 mins by ethidium bromide staining-based electrophoresis analysis
# T1 sequence (whole entry): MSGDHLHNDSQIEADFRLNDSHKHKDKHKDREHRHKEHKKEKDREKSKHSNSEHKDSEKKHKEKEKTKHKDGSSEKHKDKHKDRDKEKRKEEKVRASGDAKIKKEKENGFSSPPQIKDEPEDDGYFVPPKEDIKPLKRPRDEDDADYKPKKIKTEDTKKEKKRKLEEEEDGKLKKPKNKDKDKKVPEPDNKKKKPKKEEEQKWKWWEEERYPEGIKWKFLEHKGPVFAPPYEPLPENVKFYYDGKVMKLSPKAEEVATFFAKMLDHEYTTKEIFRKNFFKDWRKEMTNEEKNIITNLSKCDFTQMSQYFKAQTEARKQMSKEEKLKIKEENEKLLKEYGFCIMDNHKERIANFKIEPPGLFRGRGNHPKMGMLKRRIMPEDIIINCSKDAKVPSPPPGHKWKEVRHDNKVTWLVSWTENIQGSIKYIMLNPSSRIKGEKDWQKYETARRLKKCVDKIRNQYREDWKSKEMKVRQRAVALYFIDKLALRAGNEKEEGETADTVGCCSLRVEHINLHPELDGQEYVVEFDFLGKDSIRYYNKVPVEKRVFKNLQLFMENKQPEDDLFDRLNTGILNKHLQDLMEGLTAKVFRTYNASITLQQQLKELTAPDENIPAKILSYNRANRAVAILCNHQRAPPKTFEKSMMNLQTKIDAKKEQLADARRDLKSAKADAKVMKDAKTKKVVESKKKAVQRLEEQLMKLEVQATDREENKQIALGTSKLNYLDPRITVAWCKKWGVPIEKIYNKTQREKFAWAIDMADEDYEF
# In short: (§1)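 Relaxation of supercoiled pBR322 (100 ng) by 1 unit recombinant human topo I. Run at 37 °C for 30 min in 10 mM Tris-HCl pH 7.9, 150 mM NaCl, 0.1% BSA, 1 mM spermidine, 5% glycerol. Compounds from 20 mM DMSO stocks. Stopped with sarcosyl, then 1% agarose gel at 15 V for 7 h in TAE. Ethidium bromide stain, UV imaging, bands quantitated.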
# [2] = target: T1, DNA topoisomerase 1 (Homo sapiens); experiment: Inhibition of human recombinant DNA topoisomerse 1 using pBR322 as substrate assessed as inhibition of conversion of supercoiled pBR322 to relaxed form at 20 uM after 30 mins by ethidium bromide staining-based electrophoresis analysis; in short: as §1
# [3] = target: DNA topoisomerase 2-alpha (Homo sapiens) (UniProt P11388); experiment: Inhibition of human recombinant DNA topoisomerse 2 alpha using pBR322 as substrate assessed as inhibition of conversion of supercoiled pBR322 to relaxed form at 100 uM after 30 mins by ethidium bromide staining-based electrophoresis analysis
# Chain of DNA topoisomerase 2-alpha (Homo sapiens) (P11388 whole entry): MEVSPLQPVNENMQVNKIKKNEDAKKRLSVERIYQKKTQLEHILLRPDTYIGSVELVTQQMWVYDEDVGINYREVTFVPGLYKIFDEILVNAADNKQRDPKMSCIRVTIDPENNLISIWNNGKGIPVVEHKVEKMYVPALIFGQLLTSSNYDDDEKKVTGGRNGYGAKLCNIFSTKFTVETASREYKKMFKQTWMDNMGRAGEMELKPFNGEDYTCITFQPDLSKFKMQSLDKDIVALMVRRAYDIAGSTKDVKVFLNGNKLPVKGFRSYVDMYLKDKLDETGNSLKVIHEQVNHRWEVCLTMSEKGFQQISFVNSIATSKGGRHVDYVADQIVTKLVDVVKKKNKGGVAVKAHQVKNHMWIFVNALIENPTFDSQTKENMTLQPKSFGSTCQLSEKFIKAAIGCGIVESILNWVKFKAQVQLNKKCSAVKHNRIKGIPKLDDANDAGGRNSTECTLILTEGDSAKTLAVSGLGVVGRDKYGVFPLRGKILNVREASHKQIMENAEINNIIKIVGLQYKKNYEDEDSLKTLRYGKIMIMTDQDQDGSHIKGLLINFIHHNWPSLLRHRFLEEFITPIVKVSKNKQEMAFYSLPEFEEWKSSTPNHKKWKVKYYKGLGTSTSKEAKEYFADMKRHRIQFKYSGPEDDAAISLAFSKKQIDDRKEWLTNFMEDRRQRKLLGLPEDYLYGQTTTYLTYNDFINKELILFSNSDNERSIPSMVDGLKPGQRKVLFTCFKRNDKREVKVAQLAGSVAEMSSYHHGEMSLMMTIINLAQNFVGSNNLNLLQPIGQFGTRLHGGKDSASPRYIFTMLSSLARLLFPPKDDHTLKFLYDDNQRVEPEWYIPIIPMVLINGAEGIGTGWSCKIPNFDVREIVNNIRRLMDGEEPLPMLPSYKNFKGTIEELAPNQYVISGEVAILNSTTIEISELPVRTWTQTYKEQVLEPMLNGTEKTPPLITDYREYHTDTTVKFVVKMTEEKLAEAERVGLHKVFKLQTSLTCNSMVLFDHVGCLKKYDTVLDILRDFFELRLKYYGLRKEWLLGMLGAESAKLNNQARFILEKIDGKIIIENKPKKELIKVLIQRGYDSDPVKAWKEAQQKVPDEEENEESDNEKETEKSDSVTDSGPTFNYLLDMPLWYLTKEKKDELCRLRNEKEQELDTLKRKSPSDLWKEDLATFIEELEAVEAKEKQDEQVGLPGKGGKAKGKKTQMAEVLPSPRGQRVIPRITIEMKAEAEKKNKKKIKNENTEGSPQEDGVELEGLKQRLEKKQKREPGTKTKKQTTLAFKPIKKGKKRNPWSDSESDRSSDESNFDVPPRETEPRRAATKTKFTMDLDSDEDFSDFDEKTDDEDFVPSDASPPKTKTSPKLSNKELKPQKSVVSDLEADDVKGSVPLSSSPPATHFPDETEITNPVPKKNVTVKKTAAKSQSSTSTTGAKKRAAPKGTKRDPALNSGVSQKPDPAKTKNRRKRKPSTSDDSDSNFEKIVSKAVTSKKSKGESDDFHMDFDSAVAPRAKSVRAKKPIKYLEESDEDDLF
# In short: (§2)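 Supercoiled pBR322 (200 ng) with 1 unit human topo IIα, 30 min at 30 °C. Buffer: 10 mM Tris-HCl pH 7.9, 50 mM NaCl, 5 mM MgCl2, 1 mM EDTA, 1 mM ATP, 15 μg/mL BSA. Stopped with EDTA. 1% agarose gel at 25 V for 4 h in TAE, ethidium bromide stain, supercoiled DNA quantitated under UV.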
# [4] = target: DNA topoisomerase 2-alpha (Homo sapiens) (UniProt P11388); experiment: Inhibition of human recombinant DNA topoisomerse 2 alpha using pBR322 as substrate assessed as inhibition of conversion of supercoiled pBR322 to relaxed form at 20 uM after 30 mins by ethidium bromide staining-based electrophoresis analysis; in short: as §2
# HCT-15 = experiment: Cytotoxicity against human HCT15 cells incubated from day 2 to day 4 by CCK8 assay; type: functional, cell-based
# In short: (§3)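 Cells seeded at 2~4 × 10^4 per well and grown overnight in medium with 10% FBS at 37 °C, 5% CO2. Day 2: FBS starvation 4 h, then medium with graded compound concentrations. Day 4: CCK-8 added for 4 h more, absorbance read at 450 nm. IC50 from four-parameter logistic fit. Mean ± S.D. of three experiments run in triplicate.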
# T47D = experiment: Cytotoxicity against human T47D cells incubated from day 2 to day 4 by CCK8 assay; type: functional, cell-based; in short: as §3
# DU-145 = experiment: Cytotoxicity against human DU145 cells incubated from day 2 to day 4 by CCK8 assay; type: functional, cell-based; in short: as §3
# HeLa = experiment: Cytotoxicity against human HeLa cells incubated from day 2 to day 4 by CCK8 assay; type: functional, cell-based; in short: as §3
compound,measurement,setting,value
Oc1ccccc1-c1cc(-c2cccs2)c2c(n1)-c1ccccc1C2,inhibition,[1],51.1%
same,inhibition,[2],0%
same,inhibition,[3],31.5%
same,inhibition,[4],21.9%
same,IC50,HCT-15,> 50 µM
same,IC50,T47D,> 50 µM
same,IC50,DU-145,> 50 µM
same,IC50,HeLa,> 50 µM

# Reference: ChEMBL document CHEMBL3596197, “Synthesis, topoisomerase I and II inhibitory activity, cytotoxicity, and structure-activity relationship study of 2-phenyl- or hydroxylated 2-phenyl-4-aryl-5H-indeno[1,2-b]pyridines” (Bioorg Med Chem, 2015)
